Laboratory results reported in ChEMBL document CHEMBL1681666, “Synthesis and in vitro screening of novel N-benzyl aplysinopsin analogs as potential anticancer agents” (2011).

How the values were obtained:
Format in all cases: functional
TK-10 = assay: Anticancer activity against human TK10 cells
Summary of the method: (§1)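 NCI 60-cell-line panel. A single-dose (10 µM) prescreen was run first. Compounds giving over 60% growth inhibition in at least eight lines then went to five-dose response studies. Dose-response curves of effect versus log10 concentration. GI50 is the molar concentration giving a 50% reduction in net protein increase versus control cells. LC50 is the concentration lethal to 50% of cells.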

HL-60(TB) = assay: Anticancer activity against human HL-60(TB) cells
Summary of the method: (§2)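 NCI 60-cell human tumour panel (leukemia, lung, colon, CNS, melanoma, ovarian, renal, prostate, breast). A first-stage single-dose screen at 10 µM was run. Compounds giving over 60% growth inhibition in at least eight lines went on to a five-dose response. Effect was plotted against log10 molar concentration per line. GI50 is the concentration giving 50% reduction in net protein increase versus control cells. LC50 is the concentration lethal to 50% of cells.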

HOP-62 = assay: Anticancer activity against human HOP62 cells; summary of the method: as §2
CAKI-1 = assay: Anticancer activity against human Caki1 cells; summary of the method: as §2
SK-MEL-5 = assay: Anticancer activity against human SK-MEL-5 cells; summary of the method: as §2
OVCAR-3 = assay: Anticancer activity against human OVCAR3 cells; summary of the method: as §2
PC-3 = assay: Anticancer activity against human PC3 cells; summary of the method: as §2
SNB-75 = assay: Anticancer activity against human SNB75 cells; summary of the method: as §1
K562 = assay: Anticancer activity against human K562 cells; summary of the method: as §2
ACHN = assay: Anticancer activity against human ACHN cells; summary of the method: as §2
RXF 393 = assay: Anticancer activity against human RXF393 cells; summary of the method: as §2
M14 = assay: Anticancer activity against human M14 cells; summary of the method: as §2
MOLT-4 = assay: Anticancer activity against human MOLT4 cells; summary of the method: as §2
EKVX = assay: Anticancer activity against human EKVX cells; summary of the method: as §2
[1] = Anticancer activity against human […] cells; summary of the method: as §2
NCI-H460 = assay: Anticancer activity against human NCI-H460 cells; summary of the method: as §2
SN12C = assay: Anticancer activity against human SN12C cells; summary of the method: as §2
SF-539 = assay: Anticancer activity against human SF539 cells; summary of the method: as §2
U-251 = assay: Anticancer activity against human U251 cells; summary of the method: as §1
SNB-19 = assay: Anticancer activity against human SNB19 cells; summary of the method: as §2
MDA-MB-435 = assay: Anticancer activity against human MDA-MB-435 cells; summary of the method: as §2
KM12 = assay: Anticancer activity against human KM12 cells; summary of the method: as §2
COLO 205 = assay: Anticancer activity against human COLO205 cells; summary of the method: as §2
SF-295 = assay: Anticancer activity against human SF295 cells; summary of the method: as §2
NCI-H23 = assay: Anticancer activity against human NCI-H23 cells; summary of the method: as §2
NCI-H322M = assay: Anticancer activity against human NCI-H322M cells; summary of the method: as §2
786-0 = assay: Anticancer activity against human 786-0 cells; summary of the method: as §2
SK-MEL-28 = assay: Anticancer activity against human SK-MEL-28 cells; summary of the method: as §2
MCF7 = assay: Anticancer activity against human MCF7 cells; summary of the method: as §2
OVCAR-8 = assay: Anticancer activity against human OVCAR8 cells; summary of the method: as §2
UO-31 = assay: Anticancer activity against human UO31 cells; summary of the method: as §1
[2] = Anticancer activity against human NCI/ADR cells; settings: NCI/ADR-RES; summary of the method: as §2
IGROV-1 = assay: Anticancer activity against human IGROV1 cells; summary of the method: as §2
SF-268 = assay: Anticancer activity against human SF268 cells; summary of the method: as §2
A498 = assay: Anticancer activity against human A498 cells; summary of the method: as §2
MDA-MB-468 = assay: Anticancer activity against human MDA-MB-468 cells; summary of the method: as §2
UACC-257 = assay: Anticancer activity against human UACC257 cells; summary of the method: as §1
BT-549 = assay: Anticancer activity against human BT549 cells; summary of the method: as §2
NCI-H226 = assay: Anticancer activity against human NCI-H226 cells; summary of the method: as §2
UACC-62 = assay: Anticancer activity against human UACC62 cells; summary of the method: as §1
T47D = assay: Anticancer activity against human T47D cells; summary of the method: as §1
LOX IMVI = assay: Anticancer activity against human LOXIMVI cells; summary of the method: as §2
HT-29 = assay: Anticancer activity against human HT-29 cells; summary of the method: as §2
OVCAR-5 = assay: Anticancer activity against human OVCAR5 cells; summary of the method: as §2
[3] = Anticancer activity against human Hs 578T cells; summary of the method: as §2
A549 = assay: Anticancer activity against human A549 cells; summary of the method: as §2
Malme-3M = assay: Anticancer activity against human MALME-3M cells; summary of the method: as §2
OVCAR-4 = assay: Anticancer activity against human OVCAR4 cells; summary of the method: as §2
SK-OV-3 = assay: Anticancer activity against human SKOV3 cells; summary of the method: as §2
CCRF-CEM = assay: Anticancer activity against human CCRF-CEM cells; summary of the method: as §2
SK-MEL-2 = assay: Anticancer activity against human SK-MEL-2 cells; summary of the method: as §2
MDA-MB-231 = assay: Anticancer activity against human MDA-MB-231 cells; summary of the method: as §2
HCC 2998 = assay: Anticancer activity against human HCC2998 cells; summary of the method: as §2
HCT-116 = assay: Anticancer activity against human HCT116 cells; summary of the method: as §2
SW-620 = assay: Anticancer activity against human SW620 cells; summary of the method: as §1
[4] = read-out: LC50 (the source's name)

COC(=O)c1ccc2c(/C=C3\NC(=O)NC3=O)cn(Cc3ccc(C#N)cc3)c2c1
GI50 (TK-10): 3.87 µM
CC50 (TK-10; [4]): > 100 µM
GI50 (HL-60(TB)): 2.54 µM
CC50 (HL-60(TB); [4]): > 100 µM
GI50 (HOP-62): 3.58 µM
CC50 (HOP-62; [4]): 73 µM
GI50 (CAKI-1): 2.74 µM
CC50 (CAKI-1; [4]): > 100 µM
GI50 (SK-MEL-5): 3.25 µM
CC50 (SK-MEL-5; [4]): > 100 µM
GI50 (OVCAR-3): 2.05 µM
CC50 (OVCAR-3; [4]): > 100 µM
GI50 (PC-3): 2.44 µM
CC50 (PC-3; [4]): > 100 µM
GI50 (SNB-75): 4.6 µM
CC50 (SNB-75; [4]): > 100 µM
GI50 (K562): 0.97 µM
CC50 (K562; [4]): > 100 µM
GI50 (ACHN): 2.08 µM
CC50 (ACHN; [4]): > 100 µM
GI50 (RXF 393): 0.58 µM
CC50 (RXF 393; [4]): > 100 µM
GI50 (M14): 1.43 µM
CC50 (M14; [4]): > 100 µM
GI50 (MOLT-4): 1.38 µM
CC50 (MOLT-4; [4]): > 100 µM
GI50 (EKVX): 4.22 µM
CC50 (EKVX; [4]): > 100 µM
GI50 [1]: 3.61 µM
CC50 [1, 4]: > 100 µM
GI50 (NCI-H460): 2.91 µM
CC50 (NCI-H460; [4]): > 100 µM
GI50 (SN12C): 2.8 µM
CC50 (SN12C; [4]): > 100 µM
GI50 (SF-539): 2.39 µM
CC50 (SF-539; [4]): > 100 µM
GI50 (U-251): 2.03 µM
CC50 (U-251; [4]): 59.1 µM
GI50 (SNB-19): 3.77 µM
CC50 (SNB-19; [4]): > 100 µM
GI50 (MDA-MB-435): 2.76 µM
CC50 (MDA-MB-435; [4]): > 100 µM
GI50 (KM12): 3.73 µM
CC50 (KM12; [4]): > 100 µM
GI50 (COLO 205): 3.16 µM
CC50 (COLO 205; [4]): > 100 µM
GI50 (SF-295): 3.09 µM
CC50 (SF-295; [4]): > 100 µM
GI50 (NCI-H23): 4.07 µM
CC50 (NCI-H23; [4]): > 100 µM
GI50 (NCI-H322M): 0.72 µM
CC50 (NCI-H322M; [4]): > 100 µM
GI50 (786-0): 2.36 µM
CC50 (786-0; [4]): > 100 µM
GI50 (SK-MEL-28): 3.79 µM
CC50 (SK-MEL-28; [4]): > 100 µM
GI50 (MCF7): 3.55 µM
CC50 (MCF7; [4]): > 100 µM
GI50 (OVCAR-8): 3.75 µM
CC50 (OVCAR-8; [4]): > 100 µM
GI50 (UO-31): 2.7 µM
CC50 (UO-31; [4]): > 100 µM
GI50 [2]: > 100 µM
CC50 [2, 4]: > 100 µM
GI50 (IGROV-1): 0.66 µM
CC50 (IGROV-1; [4]): > 100 µM
GI50 (SF-268): 4.22 µM
CC50 (SF-268; [4]): > 100 µM
GI50 (A498): 0.55 µM
CC50 (A498; [4]): > 100 µM
GI50 (MDA-MB-468): 4.14 µM
CC50 (MDA-MB-468; [4]): > 100 µM
GI50 (UACC-257): 4.2 µM
CC50 (UACC-257; [4]): > 100 µM
GI50 (BT-549): 1.24 µM
CC50 (BT-549; [4]): > 100 µM
GI50 (NCI-H226): 5.94 µM
CC50 (NCI-H226; [4]): > 100 µM
GI50 (UACC-62): 1.27 µM
CC50 (UACC-62; [4]): 51 µM
GI50 (T47D): 1.5 µM
CC50 (T47D; [4]): > 100 µM
GI50 (LOX IMVI): 1.43 µM
CC50 (LOX IMVI; [4]): > 100 µM
GI50 (HT-29): 5.99 µM
CC50 (HT-29; [4]): > 100 µM
GI50 (OVCAR-5): 5.51 µM
CC50 (OVCAR-5; [4]): > 100 µM
GI50 [3]: 0.97 µM
CC50 [3, 4]: > 100 µM
GI50 (A549): 4.44 µM
CC50 (A549; [4]): > 100 µM
GI50 (Malme-3M): 2.01 µM
CC50 (Malme-3M; [4]): > 100 µM
GI50 (OVCAR-4): 4.13 µM
CC50 (OVCAR-4; [4]): > 100 µM
GI50 (SK-OV-3): 0.86 µM
CC50 (SK-OV-3; [4]): 79.8 µM
GI50 (CCRF-CEM): 3.06 µM
CC50 (CCRF-CEM; [4]): > 100 µM
GI50 (SK-MEL-2): 0.3 µM
CC50 (SK-MEL-2; [4]): 30.6 µM
GI50 (MDA-MB-231): 3.32 µM
CC50 (MDA-MB-231; [4]): > 100 µM
GI50 (HCC 2998): 2.43 µM
CC50 (HCC 2998; [4]): 85 µM
GI50 (HCT-116): 1.21 µM
CC50 (HCT-116; [4]): > 100 µM
GI50 (SW-620): 2.27 µM
CC50 (SW-620; [4]): > 100 µM
